Converted amounts (≈) assume the structure as drawn.
Legend:
Assay type in all cases: functional
[1] = tested on: Staphylococcus epidermidis; assay: Antibacterial activity against methicillin-sensitive Staphylococcus epidermidis 14-2 after 18 to 24 hrs
Method in brief: (§1)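 MIC by standard NCCLS reference procedure (M100-S11); lowest concentration of compound inhibiting visible bacterial growth after incubation at 35 °C for 18–24 h, read as complete inhibition of growth. Ciprofloxacin, levofloxacin and moxifloxacin run alongside as reference agents.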

Streptococcus pneumoniae = assay: Antibacterial activity against Streptococcus pneumoniae ATCC 19615 after 18 to 24 hrs; method in brief: as §1
Klebsiella pneumoniae [2] = assay: Antibacterial activity against ESBL-positive Klebsiella pneumoniae 14-18 after 18 to 24 hrs; method in brief: as §1
Enterococcus faecalis [3] = assay: Antibacterial activity against Enterococcus faecalis 14-2 after 18 to 24 hrs; method in brief: as §1
Klebsiella pneumoniae [4] = assay: Antibacterial activity against Klebsiella pneumoniae 14-1 after 18 to 24 hrs; method in brief: as §1
Staphylococcus aureus [5] = assay: Antibacterial activity against methicillin-sensitive Staphylococcus aureus 14-3 after 18 to 24 hrs; method in brief: as §1
Escherichia coli [6] = assay: Antibacterial activity against ESBL-positive Escherichia coli 14-1 after 18 to 24 hrs; method in brief: as §1
Klebsiella pneumoniae [7] = assay: Antibacterial activity against Klebsiella pneumoniae 14-2 after 18 to 24 hrs; method in brief: as §1
Staphylococcus aureus [8] = assay: Antibacterial activity against methicillin-sensitive Staphylococcus aureus 14-4 after 18 to 24 hrs; method in brief: as §1
Pseudomonas aeruginosa [9] = assay: Antibacterial activity against Pseudomonas aeruginosa 14-14 after 18 to 24 hrs; method in brief: as §1
Pseudomonas aeruginosa [10] = assay: Antibacterial activity against Pseudomonas aeruginosa 14-16 after 18 to 24 hrs; method in brief: as §1
Enterococcus faecalis [11] = assay: Antibacterial activity against Enterococcus faecalis 14-1 after 18 to 24 hrs; method in brief: as §1
Staphylococcus aureus [12] = assay: Antibacterial activity against methicillin-resistant Staphylococcus aureus 14-5 after 18 to 24 hrs
Escherichia coli [13] = assay: Antibacterial activity against ESBL-positive Escherichia coli 14-2 after 18 to 24 hrs; method in brief: as §1
Staphylococcus aureus [14] = assay: Antibacterial activity against methicillin-sensitive Staphylococcus aureus 14-1 after 18 to 24 hrs; method in brief: as §1
Pseudomonas aeruginosa [15] = assay: Antibacterial activity against Pseudomonas aeruginosa 14-19 after 18 to 24 hrs; method in brief: as §1
Klebsiella pneumoniae [16] = assay: Antibacterial activity against ESBL-positive Klebsiella pneumoniae 14-19 after 18 to 24 hrs; method in brief: as §1
Escherichia coli [17] = assay: Antibacterial activity against Escherichia coli 14-2 after 18 to 24 hrs; method in brief: as §1
Enterococcus faecium [18] = assay: Antibacterial activity against Enterococcus faecium 14-5 after 18 to 24 hrs; method in brief: as §1
[19] = tested on: Staphylococcus epidermidis; assay: Antibacterial activity against methicillin-resistant Staphylococcus epidermidis 14-39 after 18 to 24 hrs
Staphylococcus aureus [20] = assay: Antibacterial activity against Staphylococcus aureus CMCC 26003 after 18 to 24 hrs; method in brief: as §1
Klebsiella pneumoniae [21] = assay: Antibacterial activity against Klebsiella pneumoniae 14-3 after 18 to 24 hrs; method in brief: as §1
Klebsiella pneumoniae [22] = assay: Antibacterial activity against ESBL-positive Klebsiella pneumoniae 14-17 after 18 to 24 hrs; method in brief: as §1
Escherichia coli [23] = assay: Antibacterial activity against Escherichia coli 14-1 after 18 to 24 hrs; method in brief: as §1
[24] = tested on: Mycobacterium tuberculosis; assay: Antimycobacterial activity against Mycobacterium tuberculosis H37Rv ATCC 27294 by alamar blue assay
Method in brief: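 Microplate Alamar Blue Assay; MIC is the lowest concentration giving ≥90% reduction in fluorescence relative to the mean of replicate bacterium-only controls. MDR strain 6133 is resistant to isoniazid and rifampicin.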

[25] = tested on: Staphylococcus epidermidis; assay: Antibacterial activity against methicillin-resistant Staphylococcus epidermidis 14-37 after 18 to 24 hrs
Enterococcus faecium [26] = assay: Antibacterial activity against Enterococcus faecium 14-6 after 18 to 24 hrs; method in brief: as §1
Pseudomonas aeruginosa [27] = assay: Antibacterial activity against Pseudomonas aeruginosa 14-15 after 18 to 24 hrs; method in brief: as §1
Pseudomonas aeruginosa [28] = assay: Antibacterial activity against Pseudomonas aeruginosa ATCC 27853 after 18 to 24 hrs; method in brief: as §1
[29] = tested on: Staphylococcus epidermidis; assay: Antibacterial activity against methicillin-resistant Staphylococcus epidermidis 14-22 after 18 to 24 hrs
Pseudomonas aeruginosa [30] = assay: Antibacterial activity against Pseudomonas aeruginosa 14-9 after 18 to 24 hrs; method in brief: as §1
Staphylococcus aureus [31] = assay: Antibacterial activity against methicillin-sensitive Staphylococcus aureus 14-2 after 18 to 24 hrs; method in brief: as §1
Escherichia coli [32] = assay: Antibacterial activity against Escherichia coli ATCC 25922 after 18 to 24 hrs; method in brief: as §1
Staphylococcus aureus [33] = assay: Antibacterial activity against methicillin-resistant Staphylococcus aureus 14-4 after 18 to 24 hrs
Klebsiella pneumoniae [34] = assay: Antibacterial activity against Klebsiella pneumoniae 14-4 after 18 to 24 hrs; method in brief: as §1
Enterococcus faecium [35] = assay: Antibacterial activity against Enterococcus faecium 14-2 after 18 to 24 hrs; method in brief: as §1
[36] = tested on: Staphylococcus epidermidis; assay: Antibacterial activity against methicillin-resistant Staphylococcus epidermidis 14-21 after 18 to 24 hrs
Enterococcus faecium [37] = assay: Antibacterial activity against Enterococcus faecium 14-1 after 18 to 24 hrs; method in brief: as §1

Row | SMILES | MIC [1] [µg/mL] | MIC (Streptococcus pneumoniae) [µg/mL] | MIC (Klebsiella pneumoniae [2]) [µg/mL] | MIC (Enterococcus faecalis [3]) [µg/mL] | MIC (Klebsiella pneumoniae [4]) [µg/mL] | MIC (Staphylococcus aureus [5]) [µg/mL] | MIC (Escherichia coli [6]) [µg/mL] | MIC (Klebsiella pneumoniae [7]) [µg/mL] | MIC (Staphylococcus aureus [8]) [µg/mL] | MIC (Pseudomonas aeruginosa [9]) [µg/mL] | MIC (Pseudomonas aeruginosa [10]) [µg/mL] | MIC (Enterococcus faecalis [11]) [µg/mL] | MIC (Staphylococcus aureus [12]) [µg/mL] | MIC (Escherichia coli [13]) [µg/mL] | MIC (Staphylococcus aureus [14]) [µg/mL] | MIC (Pseudomonas aeruginosa [15]) [µg/mL] | MIC (Klebsiella pneumoniae [16]) [µg/mL] | MIC (Escherichia coli [17]) [µg/mL] | MIC (Enterococcus faecium [18]) [µg/mL] | MIC [19] [µg/mL] | also measured
1 | NCC1CN(c2nc3c(cc2F)c(=O)c(C(=O)O)cn3[C@@H]2C[C@@H]2F)C/C1=N\OCc1ccc([N+](=O)[O-])cc1 (stereo partly specified) | 128 (≈ 242 µM) | 0.015 (≈ 0.0284 µM) | 16 (≈ 30.3 µM) | 0.25 (≈ 0.473 µM) | 128 (≈ 242 µM) | 0.03 (≈ 0.0568 µM) | 4 (≈ 7.57 µM) | 128 (≈ 242 µM) | 0.125 (≈ 0.237 µM) | 16 (≈ 30.3 µM) | 16 (≈ 30.3 µM) | 64 (≈ 121 µM) | 4 (≈ 7.57 µM) | > 128 | 4 (≈ 7.57 µM) | 16 (≈ 30.3 µM) | 128 (≈ 242 µM) | 128 (≈ 242 µM) | 8 (≈ 15.1 µM) | 8 (≈ 15.1 µM) | MIC (Staphylococcus aureus [20]): 0.015 µg/mL (≈ 0.0284 µM); MIC (Klebsiella pneumoniae [21]): 128 µg/mL (≈ 242 µM); MIC (Klebsiella pneumoniae [22]): 8 µg/mL (≈ 15.1 µM); MIC (Escherichia coli [23]): 128 µg/mL (≈ 242 µM); MIC90 [24]: 0.467 µg/mL (≈ 0.884 µM); MIC [25]: 4 µg/mL (≈ 7.57 µM); MIC (Enterococcus faecium [26]): 4 µg/mL (≈ 7.57 µM); MIC (Pseudomonas aeruginosa [27]): 16 µg/mL (≈ 30.3 µM); MIC (Pseudomonas aeruginosa [28]): 4 µg/mL (≈ 7.57 µM); MIC [29]: 8 µg/mL (≈ 15.1 µM); MIC (Pseudomonas aeruginosa [30]): 4 µg/mL (≈ 7.57 µM); MIC (Staphylococcus aureus [31]): 0.06 µg/mL (≈ 0.114 µM); MIC (Escherichia coli [32]): 0.25 µg/mL (≈ 0.473 µM); MIC (Staphylococcus aureus [33]): 128 µg/mL (≈ 242 µM); MIC (Klebsiella pneumoniae [34]): 128 µg/mL (≈ 242 µM); MIC (Enterococcus faecium [35]): 4 µg/mL (≈ 7.57 µM); MIC [36]: 16 µg/mL (≈ 30.3 µM); MIC (Enterococcus faecium [37]): 4 µg/mL (≈ 7.57 µM)
2 | CC1(N)CN(c2nc3c(cc2F)c(=O)c(C(=O)O)cn3[C@@H]2C[C@@H]2F)C/C1=N\OCc1ccccc1 (stereo partly specified) | > 128 | 0.5 (≈ 1.03 µM) | 128 (≈ 265 µM) | 2 (≈ 4.14 µM) | > 128 | 0.5 (≈ 1.03 µM) | 64 (≈ 132 µM) | > 128 | 1 (≈ 2.07 µM) | 64 (≈ 132 µM) | 64 (≈ 132 µM) | 128 (≈ 265 µM) | 64 (≈ 132 µM) | > 128 | 16 (≈ 33.1 µM) | 64 (≈ 132 µM) | > 128 | > 128 | > 128 | 64 (≈ 132 µM) | MIC (Staphylococcus aureus [20]): 0.03 µg/mL (≈ 0.0621 µM); MIC (Klebsiella pneumoniae [21]): > 128 µg/mL; MIC (Klebsiella pneumoniae [22]): 128 µg/mL (≈ 265 µM); MIC (Escherichia coli [23]): > 128 µg/mL; MIC90 [24]: 0.923 µg/mL (≈ 1.91 µM); MIC [25]: 128 µg/mL (≈ 265 µM); MIC (Enterococcus faecium [26]): > 128 µg/mL; MIC (Pseudomonas aeruginosa [27]): 64 µg/mL (≈ 132 µM); MIC (Pseudomonas aeruginosa [28]): 32 µg/mL (≈ 66.2 µM); MIC [29]: 32 µg/mL (≈ 66.2 µM); MIC (Pseudomonas aeruginosa [30]): 64 µg/mL (≈ 132 µM); MIC (Staphylococcus aureus [31]): 0.03 µg/mL (≈ 0.0621 µM); MIC (Escherichia coli [32]): 2 µg/mL (≈ 4.14 µM); MIC (Staphylococcus aureus [33]): 32 µg/mL (≈ 66.2 µM); MIC (Klebsiella pneumoniae [34]): > 128 µg/mL; MIC (Enterococcus faecium [35]): > 128 µg/mL; MIC [36]: 64 µg/mL (≈ 132 µM); MIC (Enterococcus faecium [37]): > 128 µg/mL

— ChEMBL document CHEMBL3632558, “Synthesis, antimycobacterial and antibacterial activity of l-[(1R,2S)-2-fluorocyclopropyl]naphthyridone derivatives containing an oxime-functionalized pyrrolidine moiety” (2015)
